How the values were obtained:
[1] = Cmax in neutropenic ICR mouse infected with Staphylococcus aureus ATCC 29213 at 50 mg/kg, sc by HPLC; assay type: ADME, organism-based; design: dose 50 mg/kg, route subcutaneous; details: in vivo
Summary of the method: (§1)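 Neutropenic female ICR mice (cyclophosphamide 150 and 100 mg/kg ip, 4 days and 1 day before inoculation), both thighs inoculated im with ~10^7 CFU/ml of ATCC 29213. Single sc doses of 50, 25, 12.5 or 6.25 mg/kg. Cardiac blood taken from groups of six at 8–12 times over 0.5–24 h. Serum measured by HPLC (linear 0.05–5 µg/ml). Two-compartment fit by nonlinear least squares; AUC by trapezoidal rule.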

[2] = Cmax in neutropenic ICR mouse infected with Staphylococcus aureus ATCC 29213 at 12.5 mg/kg, sc by HPLC; assay type: ADME, organism-based; design: dose 12.5 mg/kg, route subcutaneous; details: in vivo; summary of the method: as §1
[3] = Cmax in neutropenic ICR mouse infected with Staphylococcus aureus ATCC 29213 at 6.25 mg/kg, sc by HPLC; assay type: ADME, organism-based; design: dose 6.25 mg/kg, route subcutaneous; details: in vivo; summary of the method: as §1
[4] = AUC (0 to 24 hrs) in neutropenic ICR mouse infected with Staphylococcus aureus ATCC 29213 at 25 mg/kg, sc by HPLC; assay type: ADME, organism-based; design: time < 24 hr, dose 25 mg/kg, route subcutaneous; details: plasma; summary of the method: as §1
[5] = Elimination half life in neutropenic ICR mouse infected with methicillin-sensitive Staphylococcus aureus ATCC 29213 at 25 mg/kg, sc by HPLC; assay type: ADME, organism-based; design: dose 25 mg/kg, route subcutaneous; details: in vivo, read-out: beta t1/2 (converted); summary of the method: as §1
Staphylococcus aureus [6] = assay: Antimicrobial activity against hospital-acquired methicillin-resistant Staphylococcus aureus isolate 56 infected in neutropenic ICR mouse assessed as decrease in bacterial density at 1.56 to 400 mg/kg, sc after 24 hrs; assay type: functional; details: dose mg/kg 1.56-400; route subcutaneous
Summary of the method: (§2)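 Female ICR mice (~25 g) made neutropenic with cyclophosphamide 150 and 100 mg/kg ip, 4 and 1 days before infection. Each thigh inoculated im with 0.1 ml of ~10^7 CFU/ml from an overnight subculture. Tigecycline sc (0.2 ml) given 2 h later as single or multiple doses of 1.56–50 mg/kg, 1.56–400 mg/kg/day, 3 mice/group. Saline-injected controls. Thighs harvested at 24 h, homogenized in saline, plated on blood agar; log10 CFU change vs 0-h controls.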

[7] = fAUC/MIC in methicillin-sensitive Staphylococcus aureus ATCC 29213-infected neutropenic ICR mouse at 80% effective exposure index; assay type: functional
Summary of the method: (§3)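 fT>MIC, fCmax/MIC and fAUC/MIC were built from the serum pharmacokinetics, protein binding, modal broth-microdilution MIC (triplicate, CLSI) and 24-h thigh CFU change. Each index was fit to a sigmoidal Emax model. EI50, EI80 and stasis exposures were taken from each isolate's curve.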

[8] = fAUC/MIC in community acquired methicillin-resistant Staphylococcus aureus isolate 144-infected neutropenic ICR mouse at 80% effective exposure index; assay type: functional
Summary of the method: (§4)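 Single-dose serum PK in infected neutropenic mice (sc 6.25–50 mg/kg; HPLC; two-compartment fit; AUC by trapezoidal rule; lower doses simulated). Free fraction from ultrafiltration of spiked mouse serum, in triplicate. Free exposures divided by modal MIC and plotted against 24-h log10 CFU change with a sigmoidal Emax model; EI50, EI80 and stasis values read from the fitted curves.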

[9] = fAUC/MIC in community acquired methicillin-resistant Staphylococcus aureus isolate 147-infected neutropenic ICR mouse at 80% effective exposure index; assay type: functional; summary of the method: as §4
[10] = fAUC/MIC in community acquired methicillin-resistant Staphylococcus aureus isolate 156-infected neutropenic ICR mouse at 50% effective exposure index; assay type: functional; summary of the method: as §4
[11] = fAUC/MIC in methicillin-sensitive Staphylococcus aureus ATCC 29213-infected neutropenic ICR mouse at stasis dose; assay type: functional; summary of the method: as §3
Staphylococcus aureus [12] = assay: Antimicrobial activity against methicillin-sensitive Staphylococcus aureus ATCC 29213 infected in neutropenic ICR mouse assessed as change in bacterial load after 24 hrs; assay type: functional
Summary of the method: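 Neutropenic ICR mice had both thighs inoculated with ~10^7 CFU/ml; dosing began 2 h later. Groups of three received 1.56–400 mg/kg/day sc as single or divided doses, with saline-dosed controls. Thighs were homogenized and plated on blood agar at 24 h. Read-out was the log10 CFU/ml change relative to 0-h controls.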

Staphylococcus aureus [13] = assay: Antimicrobial activity against methicillin-sensitive Staphylococcus aureus ATCC 25923 infected in neutropenic ICR mouse assessed as change in bacterial load after 24 hrs; assay type: functional; summary of the method: as §2
Staphylococcus aureus [14] = assay: Antimicrobial activity against community acquired methicillin-resistant Staphylococcus aureus isolate 156 infected in immunocompetent ICR mouse assessed as reduction in bacterial load at 1.56 […] after 24 hrs; assay type: functional
Summary of the method: (§5)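 Non-neutropenic ICR mice (no cyclophosphamide). Each thigh inoculated im with 0.1 ml of ~10^8 CFU/ml. Tigecycline given sc once daily at 1.56, 3.13, 6.25 or 12.5 mg/kg starting 2 h post-infection, 3 mice/group. Thighs harvested at 24 h, homogenized, plated on blood agar; log10 CFU change vs 0-h controls.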

Staphylococcus aureus [15] = assay: Antimicrobial activity against community acquired methicillin-resistant Staphylococcus aureus isolate 156 infected in immunocompetent ICR mouse assessed as reduction in bacterial load at […] after 24 hrs; assay type: functional; summary of the method: as §5
Staphylococcus aureus [16] = assay: Antimicrobial activity against community acquired methicillin-resistant Staphylococcus aureus isolate 156 infected in immunocompetent ICR mouse assessed as reduction in bacterial load at 12.5 […] after 24 hrs; assay type: functional; summary of the method: as §5
[17] = fAUC/MIC in community acquired methicillin-resistant Staphylococcus aureus isolate 156 infected-immunocompetent ICR mouse at 1.56 […], sc QD; assay type: functional
Summary of the method: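 Derived from neutropenic-mouse serum PK (HPLC, two-compartment fit) with ultrafiltration protein-binding correction, divided by modal MIC.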

[18] = fAUC/MIC in community acquired methicillin-resistant Staphylococcus aureus isolate 156 infected-immunocompetent ICR mouse at […], sc QD; assay type: functional
Acinetobacter baumannii [19] = assay: Antimicrobial activity against carbapenem-intermediate,-resistant Acinetobacter baumannii assessed as decrease in bacterial count at 0.7 times of MIC after 24 hrs by time kill analysis; assay type: functional
Acinetobacter baumannii [20] = assay: Antimicrobial activity against carbapenem-intermediate,-resistant Acinetobacter baumannii assessed as decrease in bacterial count at 0.8 times of MIC after 48 hrs by time kill analysis; assay type: functional
[21] = r2 of fAUC/MIC in hospital-acquired methicillin-resistant Staphylococcus aureus isolate 56-infected neutropenic ICR mouse
[22] = r2 for fT>MIC in community acquired methicillin-resistant Staphylococcus aureus isolate 147-infected neutropenic ICR mouse
[23] = r2 for fT>MIC in community acquired methicillin-resistant Staphylococcus aureus isolate 156-infected neutropenic ICR mouse
[24] = r2 of fT>MIC in methicillin-sensitive methicillin-sensitive Staphylococcus aureus ATCC 29213-infected neutropenic ICR mouse
[25] = r2 for fAUC/MIC in community acquired methicillin-resistant Staphylococcus aureus isolate 144-infected neutropenic ICR mouse
[26] = r2 for fAUC/MIC in community acquired methicillin-resistant Staphylococcus aureus isolate 147-infected neutropenic ICR mouse

Structure (SMILES): CN(C)c1cc(NC(=O)CNC(C)(C)C)c(O)c2c1C[C@H]1C[C@H]3[C@H](N(C)C)C(O)=C(C(N)=O)C(=O)[C@@]3(O)C(O)=C1C2=O [TIGECYCLINE]
- Cmax [1]: 12200 ng/mL
- Cmax [2]: 2380 ng/mL
- Cmax [3]: 1680 ng/mL
- AUC(0-t) at 24 h [4]: 25200 ng·h/mL
- half-life [5]: 708 min
- CFU (Staphylococcus aureus [6]): 1.5
- fAUC/MIC [7]: 4.1
- fAUC/MIC [8]: 3.2
- fAUC/MIC [9]: 3.5
- fAUC/MIC [10]: 5.1
- fAUC/MIC [11]: 0.5
- log10CFU/ml (Staphylococcus aureus [12]): 2.3
- log10CFU/ml (Staphylococcus aureus [13]): 1.4
- log10cfu (Staphylococcus aureus [14]): 1.6
- log10cfu (Staphylococcus aureus [15]): 1.9
- log10cfu (Staphylococcus aureus [16]): 1.6
- fAUC/MIC [17]: 1.8
- fAUC/MIC [18]: 3.6
- log10cfu (Acinetobacter baumannii [19]): 2
- log10cfu (Acinetobacter baumannii [20]): 3.5
- r2 [21]: 0.957
- r2 [22]: 0.483%
- r2 [23]: 0.894%
- r2 [24]: 0.699%
- r2 [25]: 0.954
- r2 [26]: 0.966
